Experimental data gathered from unrelated publications.
Each line is one published result; the experiments were not run side by side.
Read-out: cell growth or viability

COc1cc2c(Oc3ccc(NC(=O)C4(C(=O)Nc5ccc(F)cc5)CC4)cc3F)ccnc2cc1OCCCN1CCOCC1  IC50 (BJ; 72 h): 180 nM
COc1cccc2c1C(=O)c1c(O)c3c(c(O)c1C2=O)C[C@@](O)(C(=O)CO)C[C@@H]3O[C@H]1C[C@H](N)[C@H](O)[C@H](C)O1  IC50 (WI-38 VA13; MTT; 48 h): 0.22 µg/mL
CC(C)C(=O)Nc1ccc([N+](=O)[O-])c(C(F)(F)F)c1  IC50 (IOSE-144; CCK-8; 48 h): > 50000 nM
Oc1ccc(-c2ccc3cc(O)ccc3c2)c(O)c1  IC50 (CHL; MTT; 24 h): 119 µg/mL
COc1cc2nccc(Oc3ccc(NC(=O)C4(C(=O)Nc5ccc(F)cc5)CC4)cc3)c2cc1OC  IC50 (BJ; 72 h): 4520 nM
O=C1NC(=O)[C@@H](c2cn3c4c(cccc24)CCC3)[C@@H]1c1c[nH]c2ccccc12  IC50 (SW-1736; MTT; 72 h): 110 nM
COc1cc(N2CCC(N3CCN(C)CC3)CC2)ccc1Nc1ncc(Cl)c(Nc2ccccc2S(=O)(=O)C(C)C)n1  IC50 (BJ; 72 h): 900 nM
O=C(N/N=C/c1c(O)ccc2ccccc12)c1cc(-c2ccc3ccccc3c2)n[nH]1  IC50 (1205Lu; MTS; 48 h): 5800 nM
CC(C)C[C@H](NC(=O)[C@H](Cc1ccccc1)NC(=O)c1cnccn1)B(O)O  IC50 (HuTu80; ATP luminescence): 14 nM
C[C@H]1[C@@H](O)O[C@@H]2O[C@@]3(C)CC[C@H]4[C@H](C)CC[C@@H]1[C@@]24OO3  IC50 (IOSE-144; CCK-8; 48 h): > 50000 nM
Oc1ccc(Nc2nc(-c3ccc(Cl)cc3)cs2)cc1  IC50 (1205Lu; MTS; 24 h): > 100000 nM
CC(=O)O[C@H]1C(=O)[C@@]2(C)[C@H]([C@H](OC(=O)c3ccccc3)[C@]3(O)C[C@H](OC(=O)[C@H](O)[C@@H](NC(=O)c4ccccc4)c4ccccc4)C(C)=C1C3(C)C)[C@]1(OC(C)=O)CO[C@@H]1C[C@@H]2O  IC50 (LN-18): 1 µg/mL
